One may read the IC50 as the concentration that gives 50% inhibition. Usually Ki stands for a measure of affinity in units of concentration, obtained from inhibition or displacement. The low end stands for a stronger hold on the target, the high end for a looser hold on the target. By inhibition is commonly meant the percentage by which the read-out fell short of the control.

For twelve molecules, IC50, Ki and inhibition results are on record in ChEMBL document CHEMBL4715757, “Studies on the inhibition of sphingosine-1-phosphate lyase by stabilized reaction intermediates and stereodefined azido phosphates” (Eur J Med Chem, 2016).

For assay [1], the target named is T1, Sphingosine-1-phosphate lyase 1 (Mus musculus, UniProt Q8R0X7).
T1 sequence (Q8R0X7 whole entry): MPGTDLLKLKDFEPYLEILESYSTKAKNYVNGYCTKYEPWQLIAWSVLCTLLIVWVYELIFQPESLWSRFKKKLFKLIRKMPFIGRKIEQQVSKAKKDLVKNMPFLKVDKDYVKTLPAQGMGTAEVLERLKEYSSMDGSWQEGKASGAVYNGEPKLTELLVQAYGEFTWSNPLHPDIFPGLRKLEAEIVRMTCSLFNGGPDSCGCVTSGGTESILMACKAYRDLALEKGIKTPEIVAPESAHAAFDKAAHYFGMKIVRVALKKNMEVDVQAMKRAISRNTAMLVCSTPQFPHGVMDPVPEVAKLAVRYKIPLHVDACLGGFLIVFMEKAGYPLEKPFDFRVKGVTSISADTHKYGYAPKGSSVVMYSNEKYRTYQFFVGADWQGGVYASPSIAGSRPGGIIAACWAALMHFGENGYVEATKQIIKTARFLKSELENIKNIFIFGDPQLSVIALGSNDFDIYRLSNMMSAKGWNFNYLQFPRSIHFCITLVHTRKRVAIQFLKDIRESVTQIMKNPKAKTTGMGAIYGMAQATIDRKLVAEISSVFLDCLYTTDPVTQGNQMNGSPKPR
Kind of assay: Inhibition of mouse liver microsomal S1PL using S1P as substrate incubated for 20 mins by ESI-LC/MS analysis. The class given is microsomes, Microsome.

Assay [2] in a line: Inhibition of recombinant full-length wild type Symbiobacterium thermophilum S1PL using RBM13 as fluorogenic substrate incubated for 1 hr. A digest of the protocol:
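StS1PL, expressed and purified in-house, used at 25 µg/mL final. Buffer: 1 mM potassium phosphate pH 7.2 with 100 mM NaCl, 1 mM EDTA, 1 mM DTT and 10 µM PLP. RBM13 at 125 µM final; 37 °C for 1 h. Stopped with MeOH, then glycine-NaOH pH 10.6 for 20 min at 37 °C. Umbelliferone read at ex/em 355/460 nm against a calibration curve. IC50 fitted from % activity vs log[I].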

The target of assay [3] is T2, Sphingosine-1-phosphate lyase 1 (Homo sapiens, UniProt O95470).
T2 sequence (O95470 whole entry): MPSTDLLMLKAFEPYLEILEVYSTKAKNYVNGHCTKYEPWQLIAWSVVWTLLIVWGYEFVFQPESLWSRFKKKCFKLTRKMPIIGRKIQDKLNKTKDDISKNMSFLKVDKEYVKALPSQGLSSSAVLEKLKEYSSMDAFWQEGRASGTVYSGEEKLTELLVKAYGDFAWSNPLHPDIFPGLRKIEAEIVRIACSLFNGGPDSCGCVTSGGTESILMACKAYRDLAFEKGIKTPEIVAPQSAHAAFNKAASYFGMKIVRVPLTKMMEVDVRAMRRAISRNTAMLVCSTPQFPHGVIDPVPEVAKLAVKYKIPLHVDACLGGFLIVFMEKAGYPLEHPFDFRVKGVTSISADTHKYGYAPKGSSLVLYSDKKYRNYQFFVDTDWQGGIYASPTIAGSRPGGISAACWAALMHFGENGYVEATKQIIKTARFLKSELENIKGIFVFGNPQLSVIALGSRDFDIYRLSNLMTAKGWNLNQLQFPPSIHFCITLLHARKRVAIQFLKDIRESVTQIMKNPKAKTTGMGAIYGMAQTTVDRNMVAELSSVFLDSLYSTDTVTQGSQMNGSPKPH
Put plainly: Inhibition of recombinant human S1PL using RBM13 as fluorogenic substrate incubated for 1 hr. The gist of the method:
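Recombinant hS1PL at 3 µg/mL final in 100 mM HEPES pH 7.4 with 0.1 mM EDTA, 0.05% Triton X-100, 0.01% Pluronic F127 and 100 µM PLP. RBM13 at 125 µM final; 37 °C for 1 h. MeOH stop, then glycine-NaOH pH 10.6 for 20 min at 37 °C. Umbelliferone fluorescence at 355/460 nm, calibration curve. IC50 from % activity vs log[I].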

For assay [4], the target named is T2, Sphingosine-1-phosphate lyase 1. Put plainly: Competitive inhibition of human S1PL using varying levels of RBM13 as substrate by Lineweaver-Burk plot analysis.
Assay [5] concerns Symbiobacterium thermophilum. Put plainly: Inhibition of recombinant full-length wild type Symbiobacterium thermophilum S1PL at 250 uM using RBM13 as fluorogenic substrate incubated for 1 hr relative to control.
Assay [6] has as its target T3, Sphingosine-1-phosphate lyase 1 (Homo sapiens) (UniProt O95470).
T3 sequence (whole entry): T2 sequence (O95470 whole entry)
Kind of assay: Inhibition of recombinant human S1PL at 250 uM using RBM13 as fluorogenic substrate incubated for 1 hr relative to control.

As for `CCCCCCCCc1ccc(CCC(N)(CO)CO)cc1` [FINGOLIMOD], half-maximal inhibition in assay [1] (IC50) was put at 52.4 µM.

In the case of `CCCCCCCCCCCCC/C=C/[C@@H](O)[C@H](COP(=O)(O)O)N=[N+]=[N-]`, the IC50 in assay [2] turned out to be 12.9 µM; in assay [3] it was 10.1 µM. Moreover, in assay [4], the affinity corresponds to a Ki of 9.1 µM.

Regarding `CCCCCCCCCCCCC/C=C/[C@@H](O)[C@@H](COP(=O)(O)O)N=[N+]=[N-]`, the IC50 turned out to be 11.7 µM in assay [2] and 22.9 µM in assay [3]. For the same molecule, in assay [4], the affinity, expressed as Ki, was 17.5 µM.

With `CCCCCCCCCCCCC/C=C/[C@H](O)[C@@H](COP(=O)(O)O)N=[N+]=[N-]`, the IC50 is 13.8 µM in assay [2] and 5.2 µM in assay [3]. The molecule also yielded a Ki in assay [4] of 5.6 µM.

In the case of `Cc1ncc(COP(=O)(O)O)c(CNCCOP(=O)(O)O)c1O`, the inhibition in assay [5] and in assay [6] was 20% each time.

On to `CCCCCCCCCCCCCCC[C@@H](O)[C@H](COP(=O)(O)O)N=[N+]=[N-]`, for which the IC50 in assay [2] was found to be 25 µM; in assay [3], 25.7 µM. This molecule returned a Ki in assay [4] of 19 µM.

For the molecule `CCCCCCCCCCCCCCC[C@@H](O)[C@@H](COP(=O)(O)O)N=[N+]=[N-]`, the IC50 in assay [2] was 24.3 µM; in assay [3], 28.3 µM. Moreover, the Ki in assay [4] came to 36.7 µM.

`CCCCCCCCCCCCC/C=C/[C@H](O)[C@H](COP(=O)(O)O)N=[N+]=[N-]`: the IC50 in assay [2] was found to be 16 µM; in assay [3] it was 28.8 µM. Affinity in assay [4] was put at a Ki of 20.4 µM.

In the case of `CCCCCCCCCCCCCCC[C@@H](O)[C@H](COP(=O)(O)O)NCc1c(COP(=O)(O)O)cnc(C)c1O`, the IC50 worked out at 47 µM in assay [2] and 81.1 µM in assay [3].

Take `CCCCCCCCCCCCC/C=C/[C@@H](O)[C@H](COP(=O)(O)O)NCc1c(COP(=O)(O)O)cnc(C)c1O`: the IC50 in assay [2] was 53.4 µM; in assay [3] it was 89 µM.

On to `CCCCCCCCCCCCCCC[C@H](O)[C@@H](COP(=O)(O)O)N=[N+]=[N-]`, for which the IC50 in assay [2] was 25.7 µM; in assay [3], 10.8 µM. The affinity in assay [4] corresponds to a Ki of 6.3 µM.

In the case of `CCCCCCCCCCCCCCC[C@H](O)[C@H](COP(=O)(O)O)N=[N+]=[N-]`, the IC50 was 27.2 µM in assay [2] and 21.8 µM in assay [3]. Further, the affinity in assay [4], expressed as Ki, was 16.4 µM.
